Results: ChEMBL document CHEMBL1157407, “Inhibitors of bacterial multidrug efflux pumps from the resin glycosides of Ipomoea murucoides” (2008)
Values after ≈ are worked out from the molar mass of the structure shown.

How the values were obtained:
Format in all cases: functional
HEp-2 = assay: Cytotoxicity against human Hep2 cells after 72 hrs; settings: HEp-2, 72 h, read-out: ED50 (the source's name)
Procedure, shortened: (§1)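 Cells grown in RPMI 1640 with 10% fetal bovine serum at 37 °C, 5% CO2, humidified. Log-phase cells treated in triplicate with test samples at 0.16–20 μg/mL for 72 h. Growth read by the NCI sulforhodamine method. ED50 is the dose inhibiting 50% of control growth, estimated from a semilog plot of concentration against percentage of viable cells.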

Staphylococcus aureus [1] = assay: Antimicrobial activity against epidemic methicillin-resistant Staphylococcus aureus 15 containing mecA gene
Procedure, shortened: (§2)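 Broth microdilution MIC per NCCLS guidelines, at least in duplicate, in cation-adjusted Mueller-Hinton broth (20 mg/L Ca2+, 10 mg/L Mg2+). Strains grown on nutrient agar first. Inoculum 5×10^5 cfu prepared in 0.9% saline against a McFarland standard. Compounds dissolved in DMSO, 2-fold serial dilutions, final 1–512 µg/mL (DMSO ≤3.125% v/v). MIC taken as lowest concentration with no visible growth.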

Staphylococcus aureus [2] = assay: Antimicrobial activity against methicillin-resistant Staphylococcus aureus XU212; procedure, shortened: as §2
HeLa = assay: Cytotoxicity against human HeLa cells after 72 hrs; settings: read-out: ED50 (the source's name); procedure, shortened: as §1
Staphylococcus aureus [3] = assay: Antimicrobial activity against Staphylococcus aureus ATCC 25923
Procedure, shortened: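 Broth microdilution MIC per NCCLS guidelines, at least in duplicate. Inoculum 5×10^5 cfu prepared in 0.9% saline against a McFarland standard. Cation-adjusted Mueller-Hinton broth with 20 mg/L Ca2+ and 10 mg/L Mg2+. Compounds dissolved in DMSO, then 2-fold serial dilutions, final 1–512 μg/mL; DMSO at most 3.125% v/v. MIC is the lowest concentration giving no visible growth.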

KB = assay: Cytotoxicity against human KB cells after 72 hrs; settings: read-out: ED50 (the source's name); procedure, shortened: as §1
Staphylococcus aureus [4] = assay: Antimicrobial activity against multidrug-resistant Staphylococcus aureus over expressing NorA MDR efflux pump; procedure, shortened: as §2

## CCCCC[C@H]1CCCCCCCCCC(=O)O[C@H]2[C@H](O[C@H]3[C@H](O1)O[C@H](C)[C@H](O)[C@@H]3O)O[C@@H](C)[C@H](O[C@@H]1O[C@@H](C)[C@H](O[C@@H]3O[C@@H](C)[C@H](OC(=O)[C@@H](C)CC)[C@@H](O)[C@H]3O)[C@@H](O[C@@H]3O[C@@H](C)[C@H](O)[C@@H](O)[C@H]3O)[C@H]1OC(=O)[C@@H](C)CC)[C@H]2O [MURUCOIDIN III]
HEp-2
  EC50: 10.7 µg/mL (≈ 9.28 µM)
Staphylococcus aureus [1]
  MIC: > 512 µg/mL
Staphylococcus aureus [2]
  MIC: > 512 µg/mL
HeLa
  EC50: > 20 µg/mL
Staphylococcus aureus [3]
  MIC: > 512 µg/mL
KB
  EC50: 15.4 µg/mL (≈ 13.4 µM)
Staphylococcus aureus [4]
  MIC: > 512 µg/mL

## CCCCC[C@H]1CCCCCCCCCC(=O)O[C@H]2[C@H](O[C@H]3[C@H](O1)O[C@H](C)[C@H](O)[C@@H]3O)O[C@@H](C)[C@H](O[C@@H]1O[C@@H](C)[C@H](O[C@@H]3O[C@@H](C)[C@H](OC(=O)C(C)C)[C@@H](O)[C@H]3O)[C@@H](O[C@@H]3O[C@@H](C)[C@H](O)[C@@H](O)[C@H]3O)[C@H]1OC(=O)[C@@H](C)CC)[C@H]2O [MURUCOIDIN II]
HEp-2
  EC50: > 20 µg/mL
Staphylococcus aureus [1]
  MIC: > 512 µg/mL
Staphylococcus aureus [2]
  MIC: > 512 µg/mL
HeLa
  EC50: 16 µg/mL (≈ 14 µM)
Staphylococcus aureus [3]
  MIC: > 512 µg/mL
KB
  EC50: > 20 µg/mL
Staphylococcus aureus [4]
  MIC: > 512 µg/mL

## CCCCC[C@H]1CCCCCCCCCC(=O)O[C@H]2[C@H](O[C@H]3[C@H](O1)O[C@H](C)[C@H](O)[C@@H]3O)O[C@@H](C)[C@H](O[C@@H]1O[C@@H](C)[C@H](O[C@@H]3O[C@@H](C)[C@H](OC(=O)[C@@H](C)CC)[C@@H](O)[C@H]3O)[C@@H](O[C@@H]3O[C@H](CO)[C@@H](O)[C@H](O)[C@H]3O)[C@H]1OC(=O)[C@@H](C)CC)[C@H]2O [MURUCOIDIN IV]
HEp-2
  EC50: 4 µg/mL (≈ 3.42 µM)
Staphylococcus aureus [1]
  MIC: > 512 µg/mL
Staphylococcus aureus [2]
  MIC: > 512 µg/mL
HeLa
  EC50: > 20 µg/mL
Staphylococcus aureus [3]
  MIC: > 512 µg/mL
KB
  EC50: 15 µg/mL (≈ 12.8 µM)
Staphylococcus aureus [4]
  MIC: > 512 µg/mL

## CCCCC[C@H]1CCCCCCCCCC(=O)O[C@H]2[C@@H](O)[C@H](O[C@H]3[C@H](O1)O[C@H](C)[C@H](O)[C@@H]3O)O[C@@H](C)[C@@H]2O[C@@H]1O[C@@H](C)[C@H](O[C@@H]2O[C@@H](C)[C@H](OC(=O)C(C)C)[C@@H](O)[C@H]2O)[C@@H](O[C@@H]2O[C@@H](C)[C@H](O)[C@@H](O)[C@H]2O)[C@H]1OC(=O)[C@@H](C)CC [MURUCOIDIN IX]
HEp-2
  EC50: 10.2 µg/mL (≈ 8.95 µM)
Staphylococcus aureus [1]
  MIC: > 512 µg/mL
Staphylococcus aureus [2]
  MIC: > 512 µg/mL
HeLa
  EC50: 12.4 µg/mL (≈ 10.9 µM)
Staphylococcus aureus [3]
  MIC: > 512 µg/mL
KB
  EC50: > 20 µg/mL
Staphylococcus aureus [4]
  MIC: > 512 µg/mL

## CCCCC[C@H]1CCCCCCCCCC(=O)O[C@H]2[C@H](O[C@H]3[C@H](O1)O[C@H](C)[C@H](O)[C@@H]3O)O[C@@H](C)[C@H](O[C@@H]1O[C@@H](C)[C@H](O[C@@H]3O[C@@H](C)[C@H](O)[C@@H](O)[C@H]3O)[C@@H](O[C@@H]3O[C@@H](C)[C@H](O)[C@@H](O)[C@H]3O)[C@H]1OC(=O)[C@@H](C)CC)[C@H]2O [MURUCOIDIN I]
HEp-2
  EC50: > 20 µg/mL
Staphylococcus aureus [1]
  MIC: 256 µg/mL (≈ 239 µM)
Staphylococcus aureus [2]
  MIC: 512 µg/mL (≈ 479 µM)
HeLa
  EC50: > 20 µg/mL
Staphylococcus aureus [3]
  MIC: > 512 µg/mL
KB
  EC50: > 20 µg/mL
Staphylococcus aureus [4]
  MIC: 32 µg/mL (≈ 29.9 µM)

## CCCCC[C@H]1CCCCCCCCCC(=O)O[C@H]2[C@H](O[C@H]3[C@H](O1)O[C@H](CO)[C@@H](O)[C@@H]3O)O[C@@H](C)[C@H](O[C@@H]1O[C@@H](C)[C@H](O[C@@H]3O[C@@H](C)[C@H](OC(=O)[C@@H](C)CC)[C@@H](O)[C@H]3O)[C@@H](O[C@@H]3O[C@@H](C)[C@H](O)[C@@H](O)[C@H]3O)[C@H]1OC(=O)[C@@H](C)CC)[C@H]2O [MURUCOIDIN VIII]
HEp-2
  EC50: 14.2 µg/mL (≈ 12.1 µM)
Staphylococcus aureus [1]
  MIC: > 512 µg/mL
Staphylococcus aureus [2]
  MIC: > 512 µg/mL
HeLa
  EC50: 16.4 µg/mL (≈ 14 µM)
Staphylococcus aureus [3]
  MIC: > 512 µg/mL
KB
  EC50: 17.9 µg/mL (≈ 15.3 µM)
Staphylococcus aureus [4]
  MIC: > 512 µg/mL

## CCCCC[C@H]1CCCCCCCCCC(=O)O[C@H]2[C@H](O[C@H]3[C@H](O1)O[C@H](CO)[C@@H](O)[C@@H]3O)O[C@@H](C)[C@H](O[C@@H]1O[C@@H](C)[C@H](O[C@@H]3O[C@@H](C)[C@H](OC(=O)C(C)C)[C@@H](O)[C@H]3O)[C@@H](O[C@@H]3O[C@@H](C)[C@H](O)[C@@H](O)[C@H]3O)[C@H]1OC(=O)[C@@H](C)CC)[C@H]2O [MURUCOIDIN VII]
HEp-2
  EC50: > 20 µg/mL
Staphylococcus aureus [1]
  MIC: 256 µg/mL (≈ 222 µM)
Staphylococcus aureus [2]
  MIC: 512 µg/mL (≈ 443 µM)
HeLa
  EC50: > 20 µg/mL
Staphylococcus aureus [3]
  MIC: > 512 µg/mL
KB
  EC50: > 20 µg/mL
Staphylococcus aureus [4]
  MIC: 32 µg/mL (≈ 27.7 µM)

## CCCCCCCCCCCC(=O)O[C@H]1[C@H](O[C@@H]2[C@H]3OC(=O)CCCCCCCCC[C@H](CCCCC)O[C@@H]4O[C@H](CO)[C@@H](O)[C@H](O)[C@H]4O[C@H](O[C@H]2C)[C@@H]3O)O[C@@H](C)[C@H](O[C@@H]2O[C@@H](C)[C@H](OC(=O)[C@@H](C)CC)[C@@H](O)[C@H]2O)[C@H]1O[C@@H]1O[C@@H](C)[C@H](O)[C@@H](O)[C@H]1O [MURUCOIDIN VI]
HEp-2
  EC50: > 20 µg/mL
Staphylococcus aureus [1]
  MIC: 256 µg/mL (≈ 202 µM)
Staphylococcus aureus [2]
  MIC: 512 µg/mL (≈ 404 µM)
HeLa
  EC50: > 20 µg/mL
Staphylococcus aureus [3]
  MIC: > 512 µg/mL
KB
  EC50: > 20 µg/mL
Staphylococcus aureus [4]
  MIC: 32 µg/mL (≈ 25.2 µM)
